# Assay results reported in ChEMBL document CHEMBL1126084, “2-Acetylpyridine thiocarbonohydrazones. Potent inactivators of herpes simplex virus ribonucleotide reductase” (J Med Chem, 1992).
# Assays:
# Human alphaherpesvirus 1 [1] = test: Inhibitory index against HSV-1 ribonucleotide reductase
# Outline: (§1)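 Index per eq 1 combines kinact and percent inhibition of initial velocity from reductase reactions ±5 μM inhibitor (unless otherwise indicated). 0.99 is subtracted from the calculated ratio, so a non-inhibiting, non-inactivating compound scores zero. HSV-1 and human enzymes were assayed under their respective conditions.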
# Human alphaherpesvirus 1 [2] = test: Inhibition of HSV-1 ribonucleotide reductase; design: concentration or dose not given beside the values; details: concentration not given here
# Outline: (§2)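 Partially purified HSV-1 ribonucleotide reductase, assayed by reduction of purified [14C]CDP in 200 mM Hepes Na+ pH 7.7, 10 mM dithiothreitol, 2 μM CDP (500 Ci/mol, 3–4 × Km), with and without 5 μM inhibitor unless otherwise indicated. First-order kinact (per hour) and v0 of decelerating product time courses come from iterative nonlinear least squares. kinact is the net increase over the uninhibited control, and % inhibition refers to v0.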
# [3] = molecular target: T1, Ribonucleoside-diphosphate reductase RR1 (Homo sapiens) (UniProt P23921+Q7LG56+P31350); test: Apparent enzyme activity measured as the ratio of HSV-1 and human enzyme inhibition induces; type: functional; details: Human alphaherpesvirus 1
# Outline: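 Apparent selectivity is the ratio of HSV-1 to human inhibition indices, each from eq 1 at 5 μM inhibitor or at the indicated concentration for each enzyme.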
# [4] = molecular target: T1, Ribonucleoside-diphosphate reductase RR1 (Homo sapiens); test: Inhibitory index against human ribonucleotide reductase; type: protein-complex assay; outline: as §1
# [5] = molecular target: T1, Ribonucleoside-diphosphate reductase RR1 (Homo sapiens); test: Inhibition of human ribonucleotide reductase; type: protein-complex assay; design: concentration or dose not given beside the values; details: concentration not given here
# Outline: (§3)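 The ATP contributed about 3 μM iron, keeping inhibitors iron-complexed. Reactions ran ±5 μM inhibitor unless otherwise indicated. kinact (per hour, net over the control) and v0 came from iterative nonlinear least-squares fits of decelerating time courses.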
# Human alphaherpesvirus 1 [6] = test: Inactivation of HSV-1 ribonucleotide reductase at rate constant K inact; outline: as §2
# [7] = molecular target: T1, Ribonucleoside-diphosphate reductase RR1 (Homo sapiens); test: Inactivation of human ribonucleotide reductase at rate constant K inact; type: protein-complex assay; outline: as §3
Structure (SMILES),Inhibitory index (Human alphaherpesvirus 1 [1]),inhibition (Human alphaherpesvirus 1 [2]) [%],Apparent selectivity (HSV-1/human inhibition index ratio) [3],Inhibitory index [4],inhibition [5] [%],kinact (Human alphaherpesvirus 1 [6]) [h⁻¹],kinact [7] [h⁻¹]
COc1ccc(N/C(S)=N/N=C(\S)N/N=C(\C)c2ccccn2)cc1,29,45,28,1.1,52,16,0
C/C(=N\N=C(/S)N/N=C(\S)Nc1ccc(C#N)cc1)c1ccccn1,29,0,17,1.7,64,29,0
C/C(=N\N=C(/S)N/N=C(\S)Nc1cccc(C#N)c1)c1ccccn1,32,0,4.8,6.6,80,32,0.6
COc1cccc(N/C(S)=N/N=C(\S)N/N=C(\C)c2ccccn2)c1,22,6.7,1.3,1.7,58,21,7
C/C(=N\N=C(/S)N/N=C(\S)Nc1ccc(C(C)(C)C)cc1)c1ccccn1,–,10,–,–,–,16,–
C/N=C(\S)N/N=C(\S)N/N=C(\C)c1ccccn1,5,17,14,0.35,19,4,0.1
C/C(=N\N=C(/S)N/N=C(\S)Nc1cc(Cl)c(Cl)cc1Cl)c1ccccn1,21,22,680,0.03,3,16,0
CC(C)C/C(=N\N=C(/S)N/N=C(\S)Nc1ccccc1Cl)c1ccccn1,23,38,70,0.33,25,14,0
Cc1cccc(/C=N/N=C(\S)N/N=C(\S)Nc2ccccc2Cl)n1,27,41,15,1.8,65,16,0
C/C(=N\N=C(/S)N/N=C(\S)Nc1ccc(Cl)cc1)c1ccccn1,99,61,38,2.6,73,39,0
O=C(NNC(=S)N/N=C/c1ccccn1)Nc1ccccc1Cl,27,14,14,1.9,66,23,0
C/C(=N\N=C(/S)N/N=C(\S)Nc1ccc(Cl)c([N+](=O)[O-])c1)c1ccccn1,48,7,200,0.24,20,45,0
C/C(=N\NC(=O)NNC(=O)Nc1ccccc1Cl)c1ccccn1,0,0,–,–,–,0,–
COc1ccc([N+](=O)[O-])cc1/N=C(\S)N/N=C(\S)N/N=C(\C)c1ccccn1,71,44,21,3.5,11,40,3
C/C(=N\N=C(/S)N/N=C(\S)NC1CCCC1)c1ccccn1,13,7,1.3,9.8,64,12,3
C/C(=N\N=C(/S)N/N=C(\S)Nc1ccc(Br)cc1)c1ccccn1,57,23,18,3.2,29,44,2
COc1ccccc1/N=C(\S)N/N=C(\S)N/N=C(\C)c1ccccn1,23,0,5.1,4.5,44,23,2.1
C/C(=N\NC(=O)N/N=C(\S)Nc1ccccc1Cl)c1ccccn1,7.5,30,–,–,–,5,–
C/C(=N\Nc1nnc(Nc2ccccc2Cl)s1)c1ccccn1,32,53,–,–,–,15,–
C/C(=N\N=C(/S)N/N=C(\S)Nc1ccccc1Cl)c1cccc[n+]1[O-],1.2,11,–,–,–,1,–

# Second part, the compound after the results:
Inhibitory index (Human alphaherpesvirus 1 [1]),inhibition (Human alphaherpesvirus 1 [2]) [%],Apparent selectivity (HSV-1/human inhibition index ratio) [3],Inhibitory index [4],inhibition [5] [%],kinact (Human alphaherpesvirus 1 [6]) [h⁻¹],kinact [7] [h⁻¹],Structure (SMILES)
72,50,80,0.9,48,36,0,C/C(=N\N=C(/S)N/N=C(\S)Nc1cccc(Cl)c1)c1ccccn1
35,18,6.5,5.4,23,29,4,C/C(=N\N=C(/S)N/N=C(\S)Nc1ccccc1I)c1ccccn1
42,31,12,3.4,55,29,1,C/C(=N\N=C(/S)N/N=C(\S)Nc1ccc(Cl)cc1C)c1ccccn1
47,15,17,2.8,21,40,2,C/C(=N\N=C(/S)N/N=C(\S)Nc1cccc(Br)c1)c1ccccn1
59,8,240,0.24,20,55,0,C/C(=N\N=C(/S)N/N=C(\S)Nc1cc(Cl)ccc1Cl)c1ccccn1
21,25,3,7,64,16,2,C/C(=N\N=C(/S)N/N=C(\S)Nc1ccc(C)cc1)c1ccccn1
34,38,210,0.16,14,21,0,C/C(=N\N=C(/S)N/N=C(\S)Nc1ccccc1Br)c1ccccn1
11,6,1.8,5.9,43,10,3,C/C(=N\N=C(/S)N/N=C(\S)Nc1ccccc1C(F)(F)F)c1ccccn1
